Data set [1] concerns the target CYP3A4 (Homo sapiens, UniProt P08684). In words: Inhibition of human recombinant CYP3A4 at 10 uM incubated for 30 mins at 37 degC using 7-benzyloxy-4-(trifluoromethyl)coumarin substrate. The class given is ADME. The following applies: recombinant CYP3A4, probe 7-benzyloxy-4-(trifluoromethyl)coumarin.
Data set [2] deals with CYP2C19 (Homo sapiens, UniProt P33261). Nature of the data set: Inhibition of human recombinant CYP2C19 at 10 uM incubated for 60 mins at 37 degC using 3-cyano-7-ethoxycoumarin substrate. The class given is ADME. The following applies: recombinant CYP2C19, probe 3-cyano-7-ethoxycoumarin.
Data set [3] has as its target CYP2C9 (Homo sapiens, UniProt P11712). In words: Inhibition of human recombinant CYP2C9 at 10 uM incubated for 80 mins at 37 degC using 7-methoxy-4-trifluoromethylcoumarin substrate. The class given is ADME. The following applies: recombinant CYP2C9, probe 7-methoxy-4-trifluoromethylcoumarin.
Data set [4] can be described thus: Permeability across basolateral to apical side in human Caco2 cells incubated for 1 hr at 37 degC by HPLC-MS/MS method. The class given is ADME, cell-based. Particulars: Caco-2. On the technique in general: Passage across Caco-2 layers is used to estimate intestinal permeability.
Data set [5] can be described thus: Permeability across apical to basolateral side in human Caco2 cells incubated for 1 hr at 37 degC by HPLC-MS/MS method. The following applies: Caco-2. The class given is ADME, cell-based. The essentials:
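TC7 (Caco-2 subclone) monolayer; 10 μM compound in 1% DMSO in HBSS-MES pH 6.5 on apical donor side, basolateral receiver pH 7.4; shaken 1 h at 37 °C; receiver sampled, HPLC-MS/MS; duplicate means.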

Data set [6] can be described thus: Protein binding in human plasma at 10 uM incubated for 8 hrs at 37 degC by equilibrium dialysis method. The class given is ADME, cell-free. Particulars: read-out: PPB (converted). The method, boiled down:
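Equilibrium dialysis: 10 μM compound in 1% DMSO in human plasma vs 0.05 M phosphate buffer pH 7.5 across 12–14 K cutoff membrane, at least 8 h at 37 °C; HPLC-photodiode detection at 230 nm; duplicate means.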

Data set [7] can be described thus: Metabolic stability in human liver microsomes assessed as parent compound remaining at 1 uM incubated for 1 hr by HPLC-MS/MS method. The class given is ADME, Microsome. The following applies: read-out: Stability. The essentials:
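Pooled mixed-gender human liver microsomes (0.3 mg/mL protein), 1 μM compound with NADP-regenerating system in phosphate buffer pH 7.4, 1 h at 37 °C; parent measured at start and end by HPLC-MS/MS; duplicate means.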

The nature of data set [8]: Solubility in simulated gastric fluid at pH 1.5 by HPLC method. The class given is physicochemical. The method, boiled down: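 Compound at 200 μM final in 2% DMSO in simulated gastric fluid, shaken 24 h at room temperature; HPLC-photodiode array detection at 230 nm; duplicate means.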
Data set [9] is described as follows: Solubility in simulated intestinal fluid at pH 7.6 by HPLC method. The class given is physicochemical. The essentials:
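Simulated intestinal fluid medium; each analogue 200 μM final in 2% DMSO, shaken 24 h at room temperature, then HPLC with photodiode array read at 230 nm; duplicate, means given.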

The test system of data set [10] is Vero. Nature of the data set: Cytotoxicity against african green monkey Vero cells. Particulars: Chlorocebus sabaeus, Vero; read-out: IC50. The class given is cell-based, Chlorocebus sabaeus.
In data set [11] the test system is Mycobacterium tuberculosis. In words: Antitubercular activity against Mycobacterium tuberculosis H37Rv incubated at 37 degC for 14 days in presence of 40% human serum by microplate alamar blue assay. The class given is functional. Particulars: 336 h. The method, boiled down: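 This is the MABA run in 7H9 broth containing 40% human serum. Compounds were 2-fold serially diluted, and wells were inoculated with H37Rv at 2 × 10⁵ CFU/mL. Incubation was at 37 °C for 14 days, then Alamar Blue was added. MIC was the lowest concentration preventing the blue-to-pink colour change.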
For orientation: Alamar Blue is a resazurin reagent that responds to reducing activity.

In data set [12] the test system is Mycobacterium tuberculosis. Nature of the data set: Antitubercular activity against Mycobacterium tuberculosis H37Rv incubated at 37 degC for 7 days by microplate alamar blue assay. The class given is functional. The essentials: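 Mtb H37Rv was grown in 7H9 broth with glycerol, Casitone, 10% OADC and 0.05% Tween 80 to OD600 0.4. Compounds were 2-fold serially diluted from DMSO stocks in 7H9, and wells were inoculated at 2 × 10⁵ CFU/mL. After 7 days at 37 °C, Alamar Blue was added and read after a further 24 h. MIC was the lowest concentration preventing the blue-to-pink change.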

A short description of data set [13]: Aqueous solubility in PBS buffer at pH 7.4 by HPLC method. The class given is physicochemical. Particulars: buffer. The method, boiled down:
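Compound at 200 μM final in 2% DMSO in PBS pH 7.4, shaken 24 h at room temperature; quantified by HPLC with photodiode array detection at 230 nm; duplicate, mean reported.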

Data set [14] in a line: Distribution coefficient, log D of the compound between n-octanol and PBS buffer at pH 7.4 incubated for 1 hr by shake flask method. The class given is physicochemical. The essentials: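 Partition between n-octanol and PBS pH 7.4 after 1 h shaking at room temperature; phases analysed by HPLC with photodiode detection; logD = log10 of organic/aqueous amount.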
Data set [15] in a line: Half life in female rat at 56 mg/kg, po. The class given is ADME, organism-based. Also on record: dose 56 mg/kg, route oral. The following applies: in vivo.
Data set [16] is described as follows: Half life in male rat at 56 mg/kg, po. Set-up: dose 56 mg/kg, route oral. The following applies: in vivo. The class given is ADME, organism-based.
The nature of data set [17]: Efflux ratio in human Caco2 cells incubated for 1 hr at 37 degC by HPLC-MS/MS method. The class given is ADME, cell-based. The following applies: Caco-2.

In brackets after ≈: the same amount, converted by molar mass.

Sequence of CYP2C9 (P11712 whole entry): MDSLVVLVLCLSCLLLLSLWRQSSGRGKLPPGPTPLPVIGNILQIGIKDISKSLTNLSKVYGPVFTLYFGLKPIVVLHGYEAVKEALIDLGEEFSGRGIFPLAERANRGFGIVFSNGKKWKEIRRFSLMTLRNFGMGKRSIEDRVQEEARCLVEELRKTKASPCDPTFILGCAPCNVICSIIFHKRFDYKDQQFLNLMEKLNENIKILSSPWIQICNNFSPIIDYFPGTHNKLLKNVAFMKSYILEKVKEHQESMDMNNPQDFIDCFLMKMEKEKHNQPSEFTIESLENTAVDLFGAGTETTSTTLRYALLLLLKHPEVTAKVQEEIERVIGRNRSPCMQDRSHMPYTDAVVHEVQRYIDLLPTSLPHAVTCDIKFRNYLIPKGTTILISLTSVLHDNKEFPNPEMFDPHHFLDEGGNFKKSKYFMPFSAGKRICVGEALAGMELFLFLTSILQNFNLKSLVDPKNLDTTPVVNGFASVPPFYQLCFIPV
Sequence of CYP3A4 (P08684 whole entry): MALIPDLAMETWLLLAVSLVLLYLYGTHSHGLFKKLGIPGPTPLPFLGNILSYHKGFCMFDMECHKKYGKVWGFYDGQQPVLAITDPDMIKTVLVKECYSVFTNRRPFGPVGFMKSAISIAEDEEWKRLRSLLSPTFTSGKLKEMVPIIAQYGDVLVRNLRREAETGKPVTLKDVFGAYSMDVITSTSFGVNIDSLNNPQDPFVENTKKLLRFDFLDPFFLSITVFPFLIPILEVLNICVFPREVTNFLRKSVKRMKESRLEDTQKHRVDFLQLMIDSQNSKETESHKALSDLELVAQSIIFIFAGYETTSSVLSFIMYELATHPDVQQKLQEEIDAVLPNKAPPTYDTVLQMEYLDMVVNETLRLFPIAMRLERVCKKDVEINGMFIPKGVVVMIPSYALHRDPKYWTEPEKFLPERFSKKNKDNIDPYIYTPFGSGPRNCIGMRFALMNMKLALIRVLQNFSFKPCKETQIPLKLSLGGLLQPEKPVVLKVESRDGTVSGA
Sequence of CYP2C19 (P33261 whole entry): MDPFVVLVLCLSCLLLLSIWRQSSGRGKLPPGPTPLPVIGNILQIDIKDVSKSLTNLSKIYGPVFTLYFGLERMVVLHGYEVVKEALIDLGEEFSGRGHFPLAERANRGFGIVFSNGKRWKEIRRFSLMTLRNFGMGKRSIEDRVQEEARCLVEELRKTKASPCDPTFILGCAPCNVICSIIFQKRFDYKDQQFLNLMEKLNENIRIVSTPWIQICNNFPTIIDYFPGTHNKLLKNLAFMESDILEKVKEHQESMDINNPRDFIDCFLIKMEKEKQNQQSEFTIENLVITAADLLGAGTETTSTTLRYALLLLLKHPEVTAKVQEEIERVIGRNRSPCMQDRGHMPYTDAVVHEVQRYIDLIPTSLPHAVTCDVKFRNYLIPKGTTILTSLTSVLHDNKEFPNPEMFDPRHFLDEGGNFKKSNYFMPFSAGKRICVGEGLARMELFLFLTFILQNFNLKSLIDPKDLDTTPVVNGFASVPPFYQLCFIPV

On to `O=C1c2ccccc2-n2c1nc1ccccc1c2=O` [TRYPTANTHRIN], for which the inhibition (as a rule, the percentage by which the read-out fell short of the control) at 0.5 h, 10 µM in [1] came out at 12%. Besides, in data set [2], the inhibition at 1 h, 10 µM was 9%. In addition, the inhibition at 80 min, 10 µM in [3] is 25%. The Papp B→A (as a rule, the apparent permeability from the basolateral to the apical side of a cell layer) at 1 h in data set [4] is 22.5 ×10⁻⁶ cm/s. Further, the apical-to-basolateral permeability (Papp A→B) – broadly, how fast a substance crosses the layer from the apical side – at 1 h in data set [5] is 60.1 ×10⁻⁶ cm/s. Moreover, the fraction unbound at 8 h, 10 µM in data set [6] was 0.041. Besides, the remaining at 1 h, 1 µM in data set [7] turned out to be 15%. In addition, the solubility (commonly the dissolved amount per volume that the medium holds) in data set [8] is 11.7 µM (≈ 2.9 µg/mL); in data set [9] it was 12.9 µM (≈ 3.2 µg/mL); in data set [13] it was 5.4 µM (≈ 1.34 µg/mL). For the same compound, in data set [10], the 50% inhibitory concentration (IC50) (usually the point on the concentration scale where inhibition reaches its midpoint) is above 8 µg/mL. Besides, the minimum inhibitory concentration (MIC) (as a rule, the lowest concentration found to suppress growth) in [11] was found to be 1 µg/mL; in [12] (Mycobacterium tuberculosis, H37Rv, 168 h), 1 µg/mL (≈ 4.03 µM). Also, in data set [12], the MBC90 came to 1 µg/mL (≈ 4.03 µM). In addition, the log distribution coefficient (logD) (commonly lipophilicity at a set pH, counting ionised and neutral species) at 1 h in [14] was found to be 2.29. Further, the half-life (in general, how long it takes for the measured level to halve) in data set [15] was 4.35 h; in data set [16] it was 5.6 h. In data set [17], the efflux ratio (commonly the permeability from basolateral to apical divided by that in the opposite direction, in the common usage) at 1 h is above 1.

(Values after ChEMBL document CHEMBL2346548, “Design, synthesis, and structure-activity relationship studies of tryptanthrins as antitubercular agents” (J Nat Prod, 2013).)
